Converted amounts (≈) assume the structure as drawn.
How the values were obtained:
Type in all cases: functional
[1] = system: Mycobacterium tuberculosis; experiment: Antimycobacterial activity against isoniazid/streptomycin resistant Mycobacterium tuberculosis isolate 780 measured after 5 days by MTT dye based two-fold microdilution method; settings: isolate 780, 120 h
Procedure, shortened: (§1)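 Two-fold serial dilution in 96-well plates in Middlebrook 7H9 with 10% ADS and 1% glycerol (7H9-ADS-G). DMSO stocks were diluted to a top concentration of 100 μg/mL and down to 0.8 μg/mL, run in duplicate. Wells received mid-log bacilli in 7H9-ADS-G, incubated 5 days at 37 °C, then MTT for 24 h. MIC is the lowest concentration blocking yellow-to-purple change. Rifampicin was the control.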

[2] = system: Mycobacterium tuberculosis; experiment: Antimycobacterial activity against rifampicin/isoniazid/pyrazinamide resistant Mycobacterium tuberculosis isolate 122 measured after 5 days by MTT dye based two-fold microdilution method; settings: isolate 122, 120 h; procedure, shortened: as §1
[3] = system: Mycobacterium tuberculosis; experiment: Antimycobacterial activity against rifampicin/streptomycin resistant Mycobacterium tuberculosis isolate 675 measured after 5 days by MTT dye based two-fold microdilution method; settings: isolate 675, 120 h; procedure, shortened: as §1
[4] = system: Mycobacterium tuberculosis; experiment: Antimycobacterial activity against rifampicin-resistant Mycobacterium tuberculosis isolate 925 measured after 5 days by MTT dye based two-fold microdilution method; settings: isolate 925, 120 h; procedure, shortened: as §1
[5] = system: Mycobacterium tuberculosis; experiment: Antimycobacterial activity against rifampicin-resistant Mycobacterium tuberculosis isolate 110 measured after 5 days by MTT dye based two-fold microdilution method; settings: isolate 110, 120 h; procedure, shortened: as §1
[6] = system: Mycobacterium tuberculosis; experiment: Antimycobacterial activity against isoniazid/streptomycin resistant Mycobacterium tuberculosis isolate 681 measured after 5 days by MTT dye based two-fold microdilution method; settings: isolate 681, 120 h; procedure, shortened: as §1
[7] = system: Mycobacterium tuberculosis; experiment: Antimycobacterial activity against rifampicin-resistant Mycobacterium tuberculosis isolate 277 measured after 5 days by MTT dye based two-fold microdilution method; settings: isolate 277, 120 h; procedure, shortened: as §1
[8] = system: Mycobacterium tuberculosis; experiment: Antimycobacterial activity against isoniazid resistant Mycobacterium tuberculosis isolate 620 measured after 5 days by MTT dye based two-fold microdilution method; settings: isolate 620, 120 h; procedure, shortened: as §1
[9] = system: Mycobacterium tuberculosis; experiment: Antimycobacterial activity against isoniazid resistant Mycobacterium tuberculosis isolate 277b measured after 5 days by MTT dye based two-fold microdilution method; settings: 120 h; procedure, shortened: as §1
[10] = system: Mycobacterium tuberculosis; experiment: Antimycobacterial activity against isoniazid/streptomycin resistant Mycobacterium tuberculosis isolate 396 measured after 5 days by MTT dye based two-fold microdilution method; settings: isolate 396, 120 h; procedure, shortened: as §1
[11] = system: Mycobacterium tuberculosis; experiment: Antimycobacterial activity against rifampicin-resistant Mycobacterium tuberculosis isolate 958 measured after 5 days by MTT dye based two-fold microdilution method; settings: isolate 958, 120 h; procedure, shortened: as §1
[12] = system: Mycobacterium tuberculosis; experiment: Antimycobacterial activity against rifampicin/isoniazid/pyrazinamide resistant Mycobacterium tuberculosis isolate 501 measured after 5 days by MTT dye based two-fold microdilution method; settings: isolate 501, 120 h; procedure, shortened: as §1
[13] = system: Mycobacterium tuberculosis; experiment: Antimycobacterial activity against rifampicin-resistant Mycobacterium tuberculosis isolate 300 measured after 5 days by MTT dye based two-fold microdilution method; settings: isolate 300, 120 h; procedure, shortened: as §1
[14] = system: Mycobacterium tuberculosis; experiment: Antimycobacterial activity against isoniazid/streptomycin resistant Mycobacterium tuberculosis isolate 914 measured after 5 days by MTT dye based two-fold microdilution method; settings: isolate 914, 120 h; procedure, shortened: as §1

`CCCCCCCCc1cn(CC(=O)OCC)nn1` showed an MIC [1] of 1.9 µM (≈ 0.508 µg/mL), an MIC [2] of 0.9 µM (≈ 0.241 µg/mL) and an MIC [3] of 1.9 µM (≈ 0.508 µg/mL). For the same compound, the MIC [4] was 1.9 µM (≈ 0.508 µg/mL), the MIC [5] was 1.9 µM (≈ 0.508 µg/mL) and the MIC [6] was 1.9 µM (≈ 0.508 µg/mL). For the same compound, the MIC [7] was 1.9 µM (≈ 0.508 µg/mL), the MIC [8] was 1.9 µM (≈ 0.508 µg/mL) and the MIC [9] was 1.9 µM (≈ 0.508 µg/mL). It also gave an MIC [10] of 1.9 µM (≈ 0.508 µg/mL), an MIC [11] of 1.9 µM (≈ 0.508 µg/mL) and an MIC [12] of 3.7 µM (≈ 0.989 µg/mL). It also gave an MIC [13] of 1.9 µM (≈ 0.508 µg/mL) and an MIC [14] of 1.9 µM (≈ 0.508 µg/mL).
